HKDC1 activator – activators of human hexokinase HKDC1 | Q2TB90 | recombinant HKDC1, G6PDH/diaphorase resazurin fluorescence; stronger effect = lower value | activity change, negative = activation, % at 20 µM | 340,000 tested, 0.056% active | AID 493187;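 active = activation of 40% or more at 20 µM, a change of -40% or lower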
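Signal: coupled resazurin-to-resorufin fluorescence, Ex 525/Em 613 nm. Test system: in-house human HKDC1 enzyme, G6PDH and diaphorase coupling enzymes. Quantity: HKDC1 5 µg/mL. Timing: 90 min reaction at room temperature, dark.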
Active calls of the source: *. These entries were drawn from the full list.

SMILES	HKDC1 activator
CC[C@H](C)/C=C(C)/C=C/C1=CC2=C(Cl)C(=O)[C@](C)(OC(C)=O)C(=O)C2=CO1	58.9
CCn1nc(-c2ccccc2)nc2c(=O)n(C)c(=O)nc1-2	-83.0*
O=C1C=CC(=O)C=C1	48.3
Cc1ccc2c(C)c3ccc4ccccc4c3c[n+]2c1	-52.8*
O=C(O)CC1OCC=C2CN3CCC45C6=CC(=O)C(=O)C([N+](=O)[O-])=C6NC4C1C2CC35 (stereo not given)	42.5
COc1ccc(OC)c(N2C(=O)/C(=C/c3ccco3)C(=O)NC2=S)c1	82.3
COC(=O)C1CN(C#N)N(c2ccc(Cl)cc2)C12c1ccccc1-c1ccccc12 (stereo not given)	87.2
CC[C@H](C)/C=C(C)/C=C/C1=CC2=C(Cl)C(=O)[C@@](C)(OC(C)=O)C(=O)C2=CO1	62.8
COc1cc(O)cc2c1cc([N+](=O)[O-])c1c(C(=O)O)cc3c(c12)OCO3	35.8
O=c1nc(/C=C/c2ccc(Cl)cc2Cl)cc(C(F)(F)F)[nH]1	35.1

Screening data: PubChem, Sanford-Burnham Center for Chemical Genomics
